Sampled rows, rich in hits. Any-hit rate of the full collection: about 2%.
FID counter – compounds displacing fluorescent DNA intercalator, primary screen, artefact control for HCV NS3 helicase inhibitor project, biochemical, FID fluorescence. DNA fluorescent intercalator displacement. inhibition, % at 7.9 µM. hit rate 0.17% among 290,000. AID 1845, 2009; in the data active means inhibition above about 37%;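 further: higher means more ethidium bromide displaced from hairpin DNA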
PABP1 MLLE inh – inhibitors of PABP1 MLLE–PAM2 peptide binding, primary screen, biochemical, fluorescence polarization, FITC-PAM2, GST-MLLE. hit rate 0.36% among 360,000. inhibition, % at 20 µM. Polyadenylate-binding protein 1 (Homo sapiens), P11940. AID 588489, 2011; in the data active means inhibition above about 35%, passing the limit was not always enough
Target sequence (P11940 whole entry, looked up): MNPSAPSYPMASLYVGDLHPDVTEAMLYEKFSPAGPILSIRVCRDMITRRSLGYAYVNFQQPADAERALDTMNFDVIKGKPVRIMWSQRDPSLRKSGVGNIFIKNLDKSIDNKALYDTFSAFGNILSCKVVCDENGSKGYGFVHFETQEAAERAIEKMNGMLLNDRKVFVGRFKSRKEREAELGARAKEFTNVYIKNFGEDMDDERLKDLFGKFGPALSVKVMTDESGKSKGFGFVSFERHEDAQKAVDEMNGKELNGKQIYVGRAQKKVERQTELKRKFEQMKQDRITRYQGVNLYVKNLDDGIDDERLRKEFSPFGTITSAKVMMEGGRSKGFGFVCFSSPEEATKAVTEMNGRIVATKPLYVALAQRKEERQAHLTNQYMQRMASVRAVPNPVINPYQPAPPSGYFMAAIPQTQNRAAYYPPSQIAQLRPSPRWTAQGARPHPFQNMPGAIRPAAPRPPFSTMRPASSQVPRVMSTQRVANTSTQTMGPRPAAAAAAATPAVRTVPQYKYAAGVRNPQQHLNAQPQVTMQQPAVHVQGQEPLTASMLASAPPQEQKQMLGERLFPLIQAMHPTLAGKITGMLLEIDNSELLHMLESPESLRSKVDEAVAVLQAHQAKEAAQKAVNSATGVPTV
HCV core dimer – inhibitors of HCV core protein dimerization, primary screen, biochemical, TR-FRET, high-throughput; AID 1899, 2009; inhibition, % at 5 µM; hit rate 0.33% among 300,000; TR-FRET GST/Flag-core106 dimerization, 1536-well;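 active means inhibition above the mean of all tested compounds plus 3 SD, set per screening campaign, cut at about 45% in these data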
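Material: Tagged HCV core106 pair (GST and Flag) | Amount: GST-core106 13.5 nM, Flag-core106 17 nM | Medium: KF-containing HEPES buffer, pH 7.45, DTT, CHAPS, BSA | Reagent: Eu donor and XL665 acceptor anti-tag antibodies | Schedule: 4 h at 22.5 °C | Technique: Time-resolved FRET, ex 340 nm, em 617 and 671 nm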
eIF4H FP inh – human eIF4H binding inhibitors, primary screen, translation initiation inhibitor project, biochemical, uHTS, fluorescence polarization | Eukaryotic translation initiation factor 4H (Homo sapiens), Q15056 | inhibition, % at 35 µM | hit rate 0.94% among 290,000 | AID 2012, 2009 | eIF4H fluorescence polarization binding assay;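 further: calls also rest on retests at 20 µM and on dose response follow-up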
PABP FP inh – PABP poly(A) RNA binding inhibitors, primary screen, biochemical, fluorescence polarization, uHTS. AID 2014, 2009. hit rate 1% among 290,000. inhibition, % at 35 µM. Polyadenylate-binding protein 1 (Homo sapiens), P11940;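 further: calls also rest on retests at 20 µM and on dose response follow-up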
NS3 helicase inh – inhibitors of HCV NS3 helicase, primary screen, biochemical, Cy5 molecular beacon fluorescence; hit rate 0.56% among 290,000; AID 1800, 2009; inhibition, % at 10.9 µM; NS3 helicase DNA unwinding;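 active means inhibition above the mean of all tested compounds plus 3 SD, set per campaign, cut at about 35% in these data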
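Material: hepatitis C virus NS3 helicase domain fragment enzyme; measured by: Cy5 fluorescence, 0 and 60 min reads; control set: DMSO and thioflavine S; incubation: 60 min unwinding reaction at 25 °C after ATP addition; read-out basis: % inhibition from 60/0 min fluorescence ratio, DMSO 0%, thioflavine S 100%; repeats: singlicate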
Hits are given with their value; . = inactive; ? = inconclusive; / = not tested or not shown; + = active, no number. Unless noted, how the calls were made is not given here.

SMILES | FID counter | PABP1 MLLE inh | HCV core dimer | eIF4H FP inh | PABP FP inh | NS3 helicase inh
CC(=O)NC(c1cccc(F)c1)c1nc(/C=C/c2ccccc2)cs1 (stereo unspecified) | / | . | / | / | / | /
Cc1ccc2[nH]c3c(c2c1)CN(C(=O)CN1CC(C)OC(C)C1)CC3 (stereo unspecified) | . | . | . | ? | ? | .
CN(C)CCCN(C(=O)CCc1ccccc1)c1nc2ccc(F)cc2s1 | . | . | . | . | . | .
O=C(O)C1Nc2c(C(=O)N3CCOCC3)cccc2C2C=CCC12 (stereo unspecified) | . | . | . | 99 | 50 | .
O=C(CSc1nnc(CNC(=O)c2ccccc2F)o1)Nc1ccc2c(c1)OCCO2 | . | 47 | . | . | . | .
COc1cc(/C=C/C(=O)OCC(=O)N2CCCCCC2)cc(OC)c1OC | / | . | / | / | / | /
Cc1cc(C)cc(N2C(=O)CC(Sc3ccccc3C(=O)O)C2=O)c1 (stereo unspecified) | . | 41.1 | . | . | . | .
Cc1nc2c(=O)[nH]c(=S)[nH]c2[nH]c1=O | / | . | / | / | / | /
CN(C)C(=O)CCc1ccc2c3c([nH]c2c1)[C@]1(CCc2ccccc2)[C@@H](C(=O)N2CCCCC2)C[C@H](CC(=O)NC(C)(C)C)C(=O)N1CC3 | / | . | / | / | / | /
O=C(O)/C=C/C(=O)N1CCN(S(=O)(=O)c2cc(C(F)(F)F)ccc2Cl)CC1 | . | . | . | 2.1 | 69.0 | .
COc1ccc(OC)c(NC(=O)CSc2sc3c(O)cc(=O)[nH]c3c2C#N)c1 | . | . | . | . | . | .
CCN(CC)S(=O)(=O)c1ccc(N2CCOCC2)c(NC(=O)CCC2CCCCC2)c1 | . | 39 | . | . | . | .
O=C(COC(=O)c1cc([N+](=O)[O-])ccc1NCc1ccccc1)NC1CCCc2ccccc21 (stereo unspecified) | . | . | 59 | . | . | .
COC(=O)C(/C=N/OCc1ccc([N+](=O)[O-])cc1)NC(=O)c1ccccc1 (stereo unspecified) | . | . | . | ? | + | .
COc1cc(C(=O)NC(=S)Nc2ccc(Cl)cn2)cc(OC)c1OC | . | . | . | . | . | .
CC(NC(=O)C1CCN(C(=O)Nc2ccccc2)CC1)c1ccc(Cl)cc1 (stereo unspecified) | / | . | / | / | / | /
CCOc1cc(N2CCOCC2)c(OCC)cc1NC(=O)CN1C(=O)NC2(CCCCC2C)C1=O (stereo unspecified) | / | . | / | / | / | /
O=C(CCS(=O)(=O)c1ccc(Br)cc1)NC1CCCCCC1 | . | . | . | 64 | . | .
O=C(Cc1cccc2ccccc12)N/N=C/c1ccc(OC(=O)/C=C/c2ccco2)cc1 | . | . | 65 | . | . | .
CC(NC(=O)c1cccs1)C(S)c1ccccc1 (stereo unspecified) | . | 43 | . | . | . | .
CCC1(CCC(C)C)SC(N)=NC1=O (stereo unspecified) | / | . | / | / | / | /
CC(=O)Nc1c(Nc2ccccc2)c2ccccc2oc1=O | . | 47.2 | . | . | . | .
COc1ccc(NC(=O)c2ccccc2NS(C)(=O)=O)cc1OC | . | . | . | . | . | .
CCn1c(/C=C/c2cc[n+](C)cc2)nc2ccccc21 | . | . | . | . | 100 | .
CCCNC(=O)C1(C)CCN(C(=O)c2ccc3snnc3c2)C1 (stereo unspecified) | / | . | / | / | / | /
SMILES | FID counter | PABP1 MLLE inh | HCV core dimer | eIF4H FP inh | PABP FP inh | NS3 helicase inh
COc1cccc(/C=N/n2c(N)c(S(=O)(=O)c3cccs3)c3nc4ccccc4nc32)c1OC | . | . | . | . | . | .
O=C(CN1C(=O)/C(=C\c2cccc(Cl)c2)Sc2ccccc21)NCCCN1CCOCC1 | 42.8 | . | . | . | . | .
N#Cc1c(-c2ccc(Cl)cc2)cc(-c2cccs2)nc1SCC(=O)O | . | . | . | / | / | .
O=S(=O)(c1ccc(C2CCCCC2)cc1)N1CCOCC1 | . | . | . | . | . | .
COCCn1c(C)cc(C(=O)CSc2ccc3ccccc3n2)c1C | . | . | . | 62.2 | 69.2 | .
O=C(O)c1ccc(CN2C(=O)c3cccc4c([N+](=O)[O-])ccc(c34)C2=O)cc1 | . | 51 | / | 81 | 63 | .
CCN(C(=O)Cn1c(=O)oc2ccccc21)c1ccc(C)c(C)c1 | . | . | . | . | . | .
CCSc1sccc1C1C(C#N)=C(N)N(c2cccnc2)C2=C1C(=O)CCC2 (stereo unspecified) | . | 45 | . | . | . | .
Cc1ccc(NC(=O)c2ccc(N3CCCC3=O)cc2)cc1S(=O)(=O)N1CCCCC1 | / | . | / | / | / | /
Cc1ccc(S(=O)(=O)NC(=S)NC2CCCCC2)cc1 | . | 46.6 | . | . | . | .
CC(C)(C)NC(=O)CSc1nnc(NC(=O)c2ccccc2Cl)s1 | . | . | . | . | . | .
CSc1ncccc1C(=O)N1CCC(C)(C(=O)O)C1 (stereo unspecified) | / | . | / | / | / | /
CCc1nc(SCC(=O)c2ccccc2)c2ccccc2n1 | . | 41 | . | . | . | .
COC(=O)c1c(NC(=O)C2C3CCC(C3)C2C(=O)O)sc2c1CCCCC2 (stereo unspecified) | . | 41 | . | . | . | .
C=CCOc1ccc(CN(C)CC(=O)Nc2ccc3c(c2)CCC3)cc1 | 37 | . | . | . | . | .
COc1ccc2nc(-n3c(O)c(C4=c5ccccc5=NC4=O)[nH]c3=S)sc2c1 | . | . | . | 61.5 | 1.0 | .
O=C(O)c1ccc(C(S(=O)(=O)c2ccccc2)S(=O)(=O)c2ccccc2)cc1 | / | . | / | / | / | /
COc1ccc(Cc2c(C(C)(C)C)nc3c(C)cc(Br)cn23)c(C)c1 | / | 47.1 | / | / | / | /
Cc1cnc2nc(-c3ccccc3)ccc2c1 | / | . | / | / | / | /
Nc1nnc(SCc2ccccc2Cl)s1 | . | . | . | 7.2 | 52 | .
Cc1ccc(N2C(=O)CC(Sc3ccccc3C(=O)O)C2=O)c([N+](=O)[O-])c1 (stereo unspecified) | . | 37.7 | . | . | . | .
Cc1c(C)n(CCN(C)C)c2ccc(C(=O)OCCN(C)C)cc12 | 62 | . | . | . | . | .
CCOc1ccc(NC(=O)c2cn(-c3ccc(OCC)cc3)c(=O)c3cc(OC)c(OC)cc23)cc1 | . | . | . | . | . | .
CN(CCc1ccccc1)C(=O)c1ccc(NC(=O)Cc2ccc(NC(=O)C3CCCN(C(=O)CCc4ccccc4)C3)cc2)cc1 (stereo unspecified) | / | . | / | / | / | /
C=CCOC(=O)C1=C(C)NC(SCC(=O)Nc2nccs2)=C(C#N)C1c1ccc(Cl)cc1 (stereo unspecified) | . | . | . | . | . | .
COc1cc(NC(=O)CCCNC(=O)Cn2cnc3sc(C)c(C)c3c2=O)cc(OC)c1OC | . | . | . | . | . | .
Cc1ccoc1C(=O)NCCNC(=O)c1occc1C | / | . | . | / | / | /
CCN1C(=O)/C(=C/c2ccc(OC)c(OC)c2)N=C1SCC(=O)NCc1ccco1 | . | 38 | . | . | . | .
